Molecules are shown by their SMILES.

Here are results for 98 compounds from ChEMBL document CHEMBL4513216, “Probing the Open Global Health Chemical Diversity Library for Multistage-Active Starting Points for Next-Generation Antimalarials” (ACS Infect Dis, 2020).

The series in a line: Toxicity liver stage against HepG2, at 10uM. Format: cell-based. The arrangement: test concentration 10 uM, cell line HepG2-A16-CD81EGFP. The note with it: human, HepG2-A16-CD81EGFP cells; read-out: INHIBITION
In outline: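 Uninfected HepG2-A16-CD81EGFP cells, 3 × 10^3 per well, 1536-well, plated on prespotted compound at 10 μM final, parasite-free screening media added to match infected plates; puromycin 10 μM positive, DMSO 0.5% negative; run in parallel with 48 h PbLuc assay at 37 °C, 5% CO2; viability by CellTiter-Glo luminescence, normalized to controls.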
Turning to `CCc1c(C(=O)NCC2CCS(=O)(=O)C2)cnn1-c1ccc(C)cc1` (stereo not drawn), the cytotoxicity at 10 µM is -6.69%.

With `CN1C[C@H]2CN(Cc3cccc(OC(F)(F)F)c3)CCN2C1=O`, the cytotoxicity at 10 µM amounted to 4.85%.

On to `O=C1CO[C@H]2CN(Cc3ccc(F)c(F)c3)C[C@H]2N1`, for which the cytotoxicity at 10 µM is -2.49%.

On to `CN(C)C[C@H]1O[C@H](Cc2cc(-c3ccccn3)on2)CC[C@@H]1O`, for which the cytotoxicity at 10 µM was -3.15%.

For `CC1=C(c2ccc(C)cc2)S(=O)(=O)N=C1N1CCc2ccccc21`, the cytotoxicity at 10 µM was -7.12%.

In the case of `COc1ccc(-c2cc(C(=O)NCCC(C)C)n(C)n2)cc1`, the cytotoxicity at 10 µM is 0%.

Take `COCCn1ccc2c(NC(=O)c3n[nH]c4c3CCCC4)cccc21`: the cytotoxicity at 10 µM turned out to be 10.3%.

Turning to `COC1COC2(CCN(Cc3ccco3)CC2)C1` (stereo not drawn), the cytotoxicity at 10 µM worked out at 8.62%.

Turning to `Cc1ccc(N2CCOCC3(CCCN(c4ncc(F)cn4)C3)C2)nn1` (stereo not drawn), the cytotoxicity at 10 µM is -123%.

For the compound `CCOc1cccc2c1OCC(=O)N(c1ccc3c(c1)OCO3)C2`, the cytotoxicity at 10 µM came out at 17.1%.

Regarding `COCCCNC(=O)Cn1c(-c2cccc(Cl)c2)nc(C)cc1=O`, the cytotoxicity at 10 µM is -8.41%.

Consider `Cn1nccc1C(=O)NCCN1CCC(O)(c2ccc(F)cc2)CC1`, for which the cytotoxicity at 10 µM came out at 1.09%.

In the case of `COCCC(=O)N1CCC2(CC1)CN(C(C)=O)Cc1ccccc1O2`, the cytotoxicity at 10 µM was 0.245%.

Turning to `COCC(=O)N1CCC2(CC1)CN(S(C)(=O)=O)Cc1ccccc1O2`, the cytotoxicity at 10 µM was 7.3%.

With `CN1CCC(NC(=O)C2CN(c3cncnc3)CCO2)CC1` (stereo not drawn), the cytotoxicity at 10 µM was -32.5%.

As for `CCc1nnc(Nc2cccc(C3CCN(CC4CC4)CC3)n2)s1`, the cytotoxicity at 10 µM is -26.8%.

As for `Cc1ccc(=O)n(CC2(O)CCN(Cc3cnc(N(C)C)nc3)CC2)n1`, the cytotoxicity at 10 µM was -26%.

Turning to `Cc1ncc(CNC(=O)CCOc2ccccc2)c(C2CCCN2C)n1` (stereo not drawn), the cytotoxicity at 10 µM is -1.03%.

Consider `CN(c1cccnc1N1CCCC1)S(=O)(=O)c1cccs1`, for which the cytotoxicity at 10 µM turned out to be 20.4%.

Turning to `CNC(=O)Cc1ccc(NC(=O)NCC(C)c2ncc(C)s2)cc1` (stereo not drawn), the cytotoxicity at 10 µM was -14.4%.

With `CCCC(O)CNc1cncc(Br)c1` (stereo not drawn), the cytotoxicity at 10 µM was 22.2%.

With `Cc1nnc(NC(=O)NCc2ccc(N3CCNC(=O)C3)cc2)s1`, the cytotoxicity at 10 µM is -1.26%.

`O=C(CCc1ccsc1)NCC1CCN(Cc2cccs2)CC1`: the cytotoxicity at 10 µM came out at 12.9%.

On to `Cc1ccc(S(C)(=O)=O)cc1C(=O)N(C)Cc1ccco1`, for which the cytotoxicity at 10 µM is 0.0194%.

Regarding `Cc1ccc(CNC(=O)NC2CCCN(c3ncccn3)C2)n1C` (stereo not drawn), the cytotoxicity at 10 µM worked out at 5.23%.

Consider `CN(CCc1ccncc1)C1CCCN(Cc2noc(C3CC3)n2)C1` (stereo not drawn), for which the cytotoxicity at 10 µM came to 8.66%.

As for `Cc1nn(C)c(N2CCOCC2)c1CNC(c1ccccc1)C1CC1` (stereo not drawn), the cytotoxicity at 10 µM turned out to be 4.45%.

`CCS(=O)(=O)N1CCC(Oc2ccc(C#N)cc2)CC1`: the cytotoxicity at 10 µM was found to be 16.8%.

In the case of `COc1ccc(S(=O)(=O)N2CCC(OCc3ccccn3)C2)cc1Br` (stereo not drawn), the cytotoxicity at 10 µM was found to be 2.24%.

As for `Cc1cccc(C2(C(=O)NCC(C)CN3CCCC3=O)CC2)c1` (stereo not drawn), the cytotoxicity at 10 µM is -0.89%.

For the compound `Cc1cc(F)ccc1N1CCCC(NC2CCSCC2)C1=O` (stereo not drawn), the cytotoxicity at 10 µM was 1.07%.

For the compound `CC(C)COC(C)C(=O)N1CCCC1` (stereo not drawn), the cytotoxicity at 10 µM was 2.77%.

On to `CCCS(=O)(=O)N(C)C(=O)CCc1ccccc1`, for which the cytotoxicity at 10 µM stood at 4.83%.

In the case of `OC(COCc1ccco1)CSc1nnc2ccccn12` (stereo not drawn), the cytotoxicity at 10 µM amounted to 3.55%.

With `CNC(=O)COc1ccccc1CNCc1c(C)noc1C`, the cytotoxicity at 10 µM was found to be 2.32%.

On to `CNC(=O)C1CCCN(C(=O)C2CCC2)C1` (stereo not drawn), for which the cytotoxicity at 10 µM was -4.47%.

For the compound `Cc1csc(CNc2cnn(CC(F)(F)F)c2)n1`, the cytotoxicity at 10 µM turned out to be 5.19%.

Turning to `CSCCC(C)NC(=O)N1CCSC(C)(C)C1` (stereo not drawn), the cytotoxicity at 10 µM turned out to be 5.89%.

For `Cc1cc(C)c(CNc2ncnc3ccccc23)c(=O)[nH]1`, the cytotoxicity at 10 µM turned out to be 17.6%.

Regarding `Cc1cnc(NC2CCN(CC(=O)Nc3ccccc3)CC2)nc1C`, the cytotoxicity at 10 µM was -5.47%.

As to `Cn1cc(-c2ncnc3c2CCN(C(=O)c2cscn2)CC3)cn1`, the cytotoxicity at 10 µM amounted to 1.15%.

Regarding `CCOCC1CN(C(=O)c2cccs2)Cc2cnn(CC3CC3)c21` (stereo not drawn), the cytotoxicity at 10 µM was -1%.

For `c1ccc(CN2CCc3ncnc(-c4cncnc4)c3CC2)nc1`, the cytotoxicity at 10 µM is -68.3%.

Take `CC[C@H](CO)NC(=O)c1coc(COc2ccccc2F)n1`: the cytotoxicity at 10 µM was found to be 5.21%.

For `CCC(=O)N1CCN(C(=O)c2cn3ccsc3n2)[C@H]2CS(=O)(=O)C[C@H]21`, the cytotoxicity at 10 µM was 4.95%.

Take `CN(Cc1cc(C2CC2)[nH]n1)C(=O)c1cnn2ccn(C)c12`: the cytotoxicity at 10 µM was -3.67%.

Turning to `CCc1cnc(C)nc1NC1CC(=O)N(CC)C1` (stereo not drawn), the cytotoxicity at 10 µM came out at 1.07%.

As to `COc1ccc2c(c1)OCC(Cc1ccc(N(C)C)nc1)C2` (stereo not drawn), the cytotoxicity at 10 µM was 2.77%.

Regarding `Cc1ncsc1CCC(=O)N(C)Cc1nc2ccccc2n1C`, the cytotoxicity at 10 µM is -143%.

`Cc1cc(N2CCN(C(=O)Cc3c(C)nc(C)[nH]c3=O)CC2)cc(C)n1`: the cytotoxicity at 10 µM worked out at 9.66%.

Take `Cc1ccc2c(c1)SCC(=O)N2Cc1noc(C2CCCO2)n1` (stereo not drawn): the cytotoxicity at 10 µM was -0.0938%.

Take `CCC1CN(C(=O)c2ccccc2N(C)C)CCN1C(C)C` (stereo not drawn): the cytotoxicity at 10 µM is -0.238%.

Take `CCN(Cc1ccncc1)Cc1c[nH]nc1-c1ccc(F)cc1`: the cytotoxicity at 10 µM was -5.83%.

For `Cc1nc(C)n(CC(C)C(=O)N2CCC(CN3CCOCC3)CC2)n1` (stereo not drawn), the cytotoxicity at 10 µM amounted to 0.635%.

Turning to `CCc1nn(C)c(Cl)c1CN1C[C@H](NC(=O)CCO)[C@@H](C(C)C)C1`, the cytotoxicity at 10 µM came out at 11.1%.

Regarding `CCc1[nH]c2c(CNC(=O)C3CCN(C)C3)cc(C)cc2c1C` (stereo not drawn), the cytotoxicity at 10 µM is -7.71%.

Regarding `O=C(C1CC1)N1CCN(C(=O)CSc2ccccn2)[C@H]2CS(=O)(=O)C[C@H]21`, the cytotoxicity at 10 µM is -24.6%.

With `CC(C)[C@@H]1CN(CCOc2ccc(Cl)cc2)C[C@H]1NS(C)(=O)=O`, the cytotoxicity at 10 µM is -52.4%.

`O=C1CCOCCN1Cc1ccc(C(F)(F)F)c(F)c1`: the cytotoxicity at 10 µM was -7.63%.

Take `COCc1noc(CN2C(=O)OC[C@@H]2C(C)C)n1`: the cytotoxicity at 10 µM was -11.8%.

For `Cc1nnc(SCCNC(=O)Cn2cnc3ccccc3c2=O)s1`, the cytotoxicity at 10 µM was 4.79%.

Take `CN(C)CCN1CC(C(=O)N2CCC(c3cc(=O)[nH]cn3)CC2)CC1=O` (stereo not drawn): the cytotoxicity at 10 µM is -2.34%.

For `O=C(Cc1c[nH]c2ccccc12)NCC1CCN(Cc2c[nH]cn2)C1` (stereo not drawn), the cytotoxicity at 10 µM was found to be 2.34%.

Regarding `Clc1cc(NCc2nccs2)nc2[nH]ccc12`, the cytotoxicity at 10 µM is 6.58%.

Take `CCOCC(O)c1nc2c([nH]1)CC(C)(C)CNC2=O` (stereo not drawn): the cytotoxicity at 10 µM was 4.71%.

In the case of `CCCc1ccc(OC23CCCN(CC2)C3)c(OC)c1` (stereo not drawn), the cytotoxicity at 10 µM is -17.3%.

As for `C[C@@H]1CN(Cc2c[nH]c(CC3CCCC3)n2)CC[C@]1(C)O`, the cytotoxicity at 10 µM came to 3.69%.

As for `CCc1cnc(N)nc1NCCCn1nc(C)nc1C`, the cytotoxicity at 10 µM is -1.37%.

On to `Cc1ccc(C(=O)N2CCC3(CCC(=O)N(CCN(C)C)C3)CC2)nc1`, for which the cytotoxicity at 10 µM was -1.62%.

For the compound `Cc1cc(-c2nn(C)c(Cl)c2CN2CCOCC2CC(N)=O)no1` (stereo not drawn), the cytotoxicity at 10 µM stood at 3.3%.

With `CCN(Cc1ccncc1)C(=O)CCn1c(C)cc2ccccc21`, the cytotoxicity at 10 µM is -3.38%.

Take `c1cnn(CC2CCCCN2c2ncnc3ccsc23)c1` (stereo not drawn): the cytotoxicity at 10 µM was -13.9%.

With `Cc1cnn(C2CCCN(C(=O)c3cccc(-n4cnnn4)c3)C2)c1` (stereo not drawn), the cytotoxicity at 10 µM is -8.77%.

Take `CN(Cc1ccccc1)CC(O)Cn1cnc2ccc(Br)cc2c1=O` (stereo not drawn): the cytotoxicity at 10 µM was -9.04%.

For `O=C(Nc1nccs1)NC1CCN(Cc2ccccc2)CC1`, the cytotoxicity at 10 µM is -7.07%.

On to `Cc1cc(C[S+]([O-])CC(=O)Nc2c(C)cccc2C)no1` (stereo not drawn), for which the cytotoxicity at 10 µM is -9.65%.

Consider `CC(C)OCc1ccc(CNC(=O)CC(F)(F)F)cc1`, for which the cytotoxicity at 10 µM is -2.26%.

As for `CCC1c2ccsc2CCN1C(=O)NCc1ccccn1` (stereo not drawn), the cytotoxicity at 10 µM was -4.51%.

For the compound `O=C1C(NCc2nnc3n2CCCC3)CCN1c1ccccc1` (stereo not drawn), the cytotoxicity at 10 µM was -11.2%.

Regarding `Cc1cc(C)c(CNC(=O)NCC2CCCN2C)c(=O)[nH]1` (stereo not drawn), the cytotoxicity at 10 µM is -2.14%.

As for `COCC(=O)NC(C)Cc1cccc(Br)c1` (stereo not drawn), the cytotoxicity at 10 µM was -8.21%.

As for `CCc1nnc2n1CCN(CCS(=O)(=O)c1ccccc1)C2`, the cytotoxicity at 10 µM was -11.6%.

As for `O=C(COc1ccc2c(c1)CCC2)N1CCOCC1c1ncon1` (stereo not drawn), the cytotoxicity at 10 µM is -10.2%.

Consider `O=C(NCCNc1ccccn1)N1CCSCC1`, for which the cytotoxicity at 10 µM was -9.58%.

With `CS(=O)(=O)NCC1CCCN(C(=O)c2ccc(Cl)o2)C1` (stereo not drawn), the cytotoxicity at 10 µM is -10.2%.

On to `CCCC(=O)N(C)Cc1nc(N2CCCC2)ncc1-c1ccncc1`, for which the cytotoxicity at 10 µM amounted to 9.76%.

In the case of `Cc1ccc(CN2CCC(O)(Cn3nc(-c4cccs4)oc3=O)CC2)o1`, the cytotoxicity at 10 µM stood at 8.52%.

Regarding `Cc1ccc(CN2C(=O)CCC23CCC(NCC2CCOC2)CC3)cc1` (stereo not drawn), the cytotoxicity at 10 µM is -4.75%.

Regarding `CN(CCO)CC1COCCN1C(=O)C1(c2cccs2)CCCC1` (stereo not drawn), the cytotoxicity at 10 µM is -9.06%.

Take `NCC1CCC(c2c(C(N)=O)sc3ccccc23)CC1` (stereo not drawn): the cytotoxicity at 10 µM is 1.52%.

With `O=C1[C@H]2CN(Cc3cccs3)C[C@H]2CN1c1ccsc1`, the cytotoxicity at 10 µM was -79%.

For the compound `CC(=O)N1CCC2(CC1)COC(COCc1ccccn1)C2` (stereo not drawn), the cytotoxicity at 10 µM was -114%.

As to `COCc1cncc2c1CCN(C(=O)c1cccc(C#N)c1)C2`, the cytotoxicity at 10 µM is -98.2%.

In the case of `CC(C)C(=O)N1CC[C@H]2N(C)CC[C@@]2(C(=O)N2CCOCC2)CC1`, the cytotoxicity at 10 µM is -0.449%.

Take `CN(C)CCn1c2c(ccc1=O)CC(NC(=O)c1cnccn1)CC2` (stereo not drawn): the cytotoxicity at 10 µM was -2.4%.

Take `CC(C)NC(=O)[C@@H]1C[C@H]2NCC[C@H]2O1`: the cytotoxicity at 10 µM is -96.9%.

As to `O=C(c1ccncc1)N1CCC2(CC1)CCN(Cc1ccccn1)C2=O`, the cytotoxicity at 10 µM was -3.18%.

Regarding `O=C(c1ccco1)N1C2CCC(O)(CC2)C1CO` (stereo not drawn), the cytotoxicity at 10 µM was 6.88%.
